Measurements gathered from unrelated publications.
Target: 5'-AMP-activated protein kinase catalytic subunit alpha-1 (PRKAA1, Homo sapiens, UniProt Q13131)
Technique: competition with immobilised ligand

Structure (SMILES) | observed | concentration | remaining binding [%]
O=C(NCCCN1CCOCC1)c1ccc(Nc2nccc(-c3cc4ccccc4s3)n2)cc1 | binding | 1 µM | 42
CN(C)c1nccc(-c2cnn3ncccc23)n1 | binding | 1 µM | 100
O=C(NCC1CCOCC1)c1n[nH]cc1NC(=O)c1c(F)cccc1F | binding | 1 µM | 93
N[C@@H]1CCN(c2nccc(-c3cnn4ncccc34)n2)C1 | binding | 1 µM | 95
O=C(c1ccc(Nc2ncc(Cl)c(-c3ccc(Cl)s3)n2)cc1)N1CCC(N2CCCC2)CC1 | binding | 1 µM | 8.1
Nc1ncc2c(n1)-c1c([nH]c3ccc(C#CC4CC4)cc13)CCCC2 | binding | 1 µM | 97
CS(=O)(=O)c1cc(C2(NC(=O)c3cncc4c3cnn4-c3ccc(F)cc3)CC2)ccn1 | cell-free assay | 1 µM | 99
CN(C)c1nccc(-c2cnc3ncccn23)n1 | binding | 1 µM | 100
FC(F)(F)Oc1cccc(-c2cnc3ccc(-c4ccncc4)nn23)c1 | cell-free assay | 5 µM | 96
C[C@H](NC(=O)c1cnc2n1[C@](C)(Cc1ccc(C#N)cc1)C(=O)N2c1cc(Cl)c(F)c(Cl)c1)C(=O)NC1(c2ccccn2)CC1 | cell-free assay | 1 µM | 100
COc1ncc2cc3ccccc3nc2c1C#N | cell-free assay | 5 µM | 100
CNC(=O)[C@@H]1CC[C@@H](n2c(-c3ccc4cnccc4c3)nc3ccc(C(=O)NCc4cccc(C(N)=O)c4)cc32)C1 | binding | 1 µM | 84
CC(=O)N1CCC(c2ccc(C(=O)NC3=NCCN3)cc2C(F)(F)F)CC1 | cell-free assay | 1 µM | 100
CCN1CCN(Cc2ccc(C(=O)Nc3ccc(C)c(Oc4ccc5c(c4)CC(=O)N5)c3)cc2C(F)(F)F)CC1 | binding | 1 µM | 100
Cc1cnc(Nc2ccc(C(=O)N3CCC(N4CCCC4)CC3)cc2)nc1-c1cc2ccccc2s1 | binding | 1 µM | 7.9
c1cnn2ncc(-c3ccnc(N4CCC45COC5)n3)c2c1 | binding | 1 µM | 92
NS(=O)(=O)c1cc(NC(=O)C2(c3ccccc3Cl)CC2)ccc1Oc1cccc(Cl)c1 | cell-free assay | 1 µM | 80
COc1ccnn2ncc(-c3ccnc(N(C)C)n3)c12 | binding | 1 µM | 97
CC(C)CC(=O)N1CCc2nc(-c3ccc(Br)cc3)nc(N(C)Cc3ccccc3)c2C1 | cell-free assay | 0.1 µM | 100
C[C@@H]1CCN(c2nccc(-c3cnn4ncccc34)n2)C1 | binding | 1 µM | 99
O=C(Nc1cnc(Oc2ccc(F)cc2)nc1)N1CCc2ncccc2[C@@H]1c1ccc(F)cc1 | cell-free assay | 1 µM | 88
